ChEMBL document CHEMBL1124186, “Synthesis and evaluation of tylosin-related macrolides modified at the aldehyde function: a new series of orally effective antibiotics” (1988)
Converted amounts (≈) assume the structure as drawn.

Legend:
Streptococcus pyogenes [1] = assay: In vivo effective dose against experimental infections in rodent caused by Streptococcus pyogenes C203 when administered orally; type: functional; conditions: po
Streptococcus pyogenes [2] = assay: In vitro antimicrobial activity against Streptococcus pyogenes C203; type: functional
Streptococcus pyogenes [3] = assay: Activity against Streptococcus pyogenes C203 when administered orally; type: functional; conditions: po
Procedure, shortened: (§1)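 Mouse protection test: infected mice were dosed twice, at 1 and 5 h postinfection, either subcutaneously or orally. […] The result is expressed as ED50 in mg/kg × 2.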

Streptococcus pyogenes [4] = assay: Anti microbial activity against Streptococcus pyogenes; type: functional
Streptococcus pneumoniae [5] = assay: In vitro antimicrobial activity against Streptococcus pneumoniae; type: functional
Streptococcus pyogenes [6] = assay: Activity against Streptococcus pyogenes C203 when administered sc; type: functional; procedure, shortened: as §1
Staphylococcus aureus [7] = assay: In vitro antimicrobial activity against Staphylococcus aureus X1; type: functional
Streptococcus pyogenes [8] = assay: In vivo effective dose against experimental infections in rodent caused by Streptococcus pyogenes C203 when administered sc; type: functional
Haemophilus influenzae [9] = assay: In vitro antimicrobial activity against Haemophilus influenzae.; type: functional
[10] = tested on: Staphylococcus epidermidis; assay: In vitro antimicrobial activity against Staphylococcus epidermidis EPI1; type: functional
[11] = tested on: Staphylococcus epidermidis; assay: In vitro antimicrobial activity against aerobic bacteria Streptococcus epi 222; type: functional
Streptococcus [12] = assay: In vitro antimicrobial activity against aerobic bacteria Streptococcus D 9960; type: functional
Mus musculus [13] = assay: Peripheral plasma levels in mice after oral administration of 50 mg/kg dose for 2 hr; type: functional, organism-based; set-up: dose 50 mg/kg
Procedure, shortened: (§2)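 Mice were given the compound orally and sampled for peripheral plasma at each time point. Plasma was assayed microbiologically against Micrococcus luteus seeded in Antibiotic Medium 1. Inhibition zone sizes were read, and concentrations were calculated from each compound's own standard curve. Each value is the mean of five mice per time point.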

Streptococcus [14] = assay: In vitro antimicrobial activity against aerobic bacteria Streptococcus D 2041; type: functional
Rattus norvegicus [15] = assay: Peripheral plasma levels in rats after oral administration of 100 mg/kg dose for 2 hr; type: functional, organism-based; set-up: dose 100 mg/kg
Procedure, shortened: (§3)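 Rats received 100 mg/kg orally and were sampled for peripheral plasma. Concentrations were measured by Micrococcus luteus agar-diffusion microbiological assay in Antibiotic Medium 1, with zone sizes converted using the standard curve for the appropriate compound. Each value is the average of three rats per time point.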

Staphylococcus aureus [16] = assay: In vitro antimicrobial activity against aerobic bacteria Staphylococcus aureus 513E; type: functional
Staphylococcus aureus [17] = assay: In vitro antimicrobial activity against aerobic bacteria Staphylococcus aureus V140,; type: functional
Mus musculus [18] = assay: Peripheral plasma levels in mice after oral administration of 100 mg/kg dose for 0.25 hr; type: functional, organism-based; set-up: dose 100 mg/kg; procedure, shortened: as §2
Mus musculus [19] = assay: Peripheral plasma levels in mice after oral administration of 100 mg/kg dose for 2 hr; type: functional, organism-based; set-up: dose 100 mg/kg; procedure, shortened: as §2
Mus musculus [20] = assay: Peripheral plasma levels in mice after oral administration of 50 mg/kg dose for 0.5 hr; type: functional, organism-based; set-up: dose 50 mg/kg; procedure, shortened: as §2
Mus musculus [21] = assay: Peripheral plasma levels in mice after oral administration of 100 mg/kg dose for 1 hr; type: functional, organism-based; set-up: dose 100 mg/kg; procedure, shortened: as §2
Rattus norvegicus [22] = assay: Peripheral plasma levels in rats after oral administration of 100 mg/kg dose for 0.5 hr; type: functional, organism-based; set-up: dose 100 mg/kg; procedure, shortened: as §3
Streptococcus [23] = assay: In vitro antimicrobial activity against aerobic bacteria Streptococcus B 5; type: functional
Streptococcus [24] = assay: In vitro antimicrobial activity against aerobic bacteria Streptococcus G Kruder; type: functional; conditions: Streptococcus; read-out: MIC
Streptococcus viridans = assay: In vitro antimicrobial activity against aerobic bacteria Streptococcus viridans 9943; type: functional
Streptococcus sanguinis = assay: In vitro antimicrobial activity against aerobic bacteria Streptococcus sanguis MX132; type: functional
Streptococcus pneumoniae [25] = assay: In vitro antimicrobial activity against aerobic bacteria Streptococcus pneumoniae B1-438; type: functional, streptococcus pneum
Staphylococcus aureus [26] = assay: In vitro antimicrobial activity against aerobic bacteria Staphylococcus aureus V41; type: functional
Streptococcus [27] = assay: In vitro antimicrobial activity against aerobic bacteria Streptococcus C 24; type: functional
Staphylococcus aureus [28] = assay: In vitro antimicrobial activity against aerobic bacteria Staphylococcus aureus X400; type: functional
[29] = tested on: Staphylococcus epidermidis; assay: In vitro antimicrobial activity against aerobic bacteria Streptococcus epi 270; type: functional
Haemophilus influenzae [30] = assay: In vitro antimicrobial activity against aerobic bacteria Haemophilus influenzae 76; type: functional
Mus musculus [31] = assay: Peripheral plasma levels in mice after oral administration of 50 mg/kg dose for 1 hr; type: functional, organism-based; set-up: dose 50 mg/kg; procedure, shortened: as §2
Rattus norvegicus [32] = assay: Peripheral plasma levels in rats after oral administration of 100 mg/kg dose for 0.25 hr; type: functional, organism-based; set-up: dose 100 mg/kg; procedure, shortened: as §3
Haemophilus influenzae [33] = assay: In vitro antimicrobial activity against aerobic bacteria Haemophilus influenzae MX366,; type: functional
Mus musculus [34] = assay: Peripheral plasma levels in mice after oral administration of 100 mg/kg dose for 4 hr; type: functional, organism-based; set-up: dose 100 mg/kg; procedure, shortened: as §2
Rattus norvegicus [35] = assay: Peripheral plasma levels in rats after oral administration of 100 mg/kg dose for 4 hr; type: functional, organism-based; set-up: dose 100 mg/kg; procedure, shortened: as §3
Enterococcus faecium = assay: In vitro antimicrobial activity against Streptococcus faecium X66; type: functional, streptococcus fae-cium
Rattus norvegicus [36] = assay: Peripheral plasma levels in rats after oral administration of 100 mg/kg dose for 1 hr; type: functional, organism-based; set-up: dose 100 mg/kg; procedure, shortened: as §3
Streptococcus [37] = assay: In vitro antimicrobial activity against aerobic bacteria Streptococcus D 8043; type: functional
Streptococcus [38] = assay: In vitro antimicrobial activity against aerobic bacteria Streptococcus B 14; type: functional
Staphylococcus aureus [39] = assay: In vitro antimicrobial activity against aerobic bacteria Staphylococcus aureus V135; type: functional
Mus musculus [40] = assay: Peripheral plasma levels in mice after oral administration of 100 mg/kg dose for 0.5 hr; type: functional, organism-based; set-up: dose 100 mg/kg; procedure, shortened: as §2
Streptococcus [41] = assay: In vitro antimicrobial activity against aerobic bacteria Streptococcus B 8; type: functional
Streptococcus pyogenes [42] = assay: In vivo effective dose xperimental infections in rodent caused by Streptococcus pyogenes C203 when administered sc; type: functional
Mus musculus [43] = assay: Peripheral plasma levels in mice after oral administration of 50 mg/kg dose for 0.25 hr; type: functional, organism-based; set-up: dose 50 mg/kg; procedure, shortened: as §2

SMILES: CC[C@H]1OC(=O)C[C@@H](O)[C@H](C)[C@@H](O[C@@H]2O[C@H](C)[C@@H](O[C@H]3C[C@@](C)(O)[C@@H](O)[C@H](C)O3)[C@H](N(C)C)[C@H]2O)[C@@H](C)C[C@@H](C)C(=O)/C=C/C(C)=C/[C@@H]1CO[C@@H]1O[C@H](C)[C@@H](O)[C@@H](OC)[C@H]1OC [DEFORMYLTYLOSIN]
- ED50 (Streptococcus pyogenes [1]): 12 mg/kg
- MIC (Streptococcus pyogenes [2]): 1 µg/mL (≈ 1.13 µM)
- ED50 (Streptococcus pyogenes [3]): 12 mg/kg
- MIC (Streptococcus pyogenes [4]): 1 µg/mL (≈ 1.13 µM)
- MIC (Streptococcus pneumoniae [5]): 32 µg/mL (≈ 36 µM)
- ED50 (Streptococcus pyogenes [6]): 2 mg/kg
- MIC (Staphylococcus aureus [7]): 0.5 µg/mL (≈ 0.563 µM)
- ED50 (Streptococcus pyogenes [8]): 2 mg/kg
- MIC (Haemophilus influenzae [9]): 128 µg/mL (≈ 144 µM)
- MIC [10]: 1 µg/mL (≈ 1.13 µM)

SMILES: CC[C@H]1OC(=O)C[C@@H](O)[C@H](C)[C@@H](O[C@@H]2O[C@H](C)[C@@H](O[C@H]3C[C@@](C)(O)[C@@H](O)[C@H](C)O3)[C@H](N(C)C)[C@H]2O)[C@@H](CCOc2ccccc2)C[C@@H](C)C(=O)/C=C/C(C)=C/[C@@H]1CO[C@@H]1O[C@H](C)[C@@H](O)[C@@H](OC)[C@H]1OC
- MIC [11]: 1 µg/mL (≈ 1.01 µM)
- MIC (Streptococcus [12]): 128 µg/mL (≈ 129 µM)
- Concentration (Mus musculus [13]): 1.2 µg/mL
- MIC (Streptococcus pyogenes [2]): 2 µg/mL (≈ 2.01 µM)
- MIC (Streptococcus [14]): > 128 µg/mL
- Concentration (Rattus norvegicus [15]): 2.7 µg/mL
- MIC (Staphylococcus aureus [16]): 1 µg/mL (≈ 1.01 µM)
- MIC (Staphylococcus aureus [17]): 2 µg/mL (≈ 2.01 µM)
- Concentration (Mus musculus [18]): 7.9 µg/mL
- Concentration (Mus musculus [19]): 4 µg/mL
- Concentration (Mus musculus [20]): 2 µg/mL
- Concentration (Mus musculus [21]): 6 µg/mL
- Concentration (Rattus norvegicus [22]): 0.6 µg/mL
- MIC (Streptococcus [23]): 128 µg/mL (≈ 129 µM)
- MIC (Streptococcus [24]): > 128 µg/mL
- MIC (Streptococcus viridans): > 128 µg/mL
- MIC (Streptococcus sanguinis): 8 µg/mL (≈ 8.05 µM)
- MIC (Streptococcus pneumoniae [25]): > 128 µg/mL
- MIC (Staphylococcus aureus [26]): 1 µg/mL (≈ 1.01 µM)
- MIC (Streptococcus [27]): 1 µg/mL (≈ 1.01 µM)
- MIC (Staphylococcus aureus [28]): 2 µg/mL (≈ 2.01 µM)
- MIC [29]: > 128 µg/mL
- MIC (Haemophilus influenzae [30]): > 128 µg/mL
- Concentration (Mus musculus [31]): 2.3 µg/mL
- Concentration (Rattus norvegicus [32]): 0.2 µg/mL
- MIC (Haemophilus influenzae [33]): 128 µg/mL (≈ 129 µM)
- MIC (Staphylococcus aureus [7]): 1 µg/mL (≈ 1.01 µM)
- Concentration (Mus musculus [34]): 3.5 µg/mL
- Concentration (Rattus norvegicus [35]): 2.6 µg/mL
- MIC (Enterococcus faecium): 128 µg/mL (≈ 129 µM)
- Concentration (Rattus norvegicus [36]): 2 µg/mL
- MIC (Streptococcus [37]): 128 µg/mL (≈ 129 µM)
- MIC (Haemophilus influenzae [9]): > 128 µg/mL
- MIC (Streptococcus [38]): 128 µg/mL (≈ 129 µM)
- MIC (Staphylococcus aureus [39]): 1 µg/mL (≈ 1.01 µM)
- Concentration (Mus musculus [40]): 7.4 µg/mL
- MIC (Streptococcus [41]): 128 µg/mL (≈ 129 µM)
- ED50 (Streptococcus pyogenes [42]): > 6.3 mg/kg
- Concentration (Mus musculus [43]): 1.6 µg/mL
- MIC [10]: 1 µg/mL (≈ 1.01 µM)
